Data from ChEMBL document CHEMBL4028840, “6-Nitro-2,3-dihydroimidazo[2,1-b][1,3]thiazoles: Facile synthesis and comparative appraisal against tuberculosis and neglected tropical diseases” (Bioorg Med Chem Lett, 2017).
≈ marks a conversion by molar mass, not a printed value.

Experiments:
[1] = system: Mycobacterium tuberculosis; experiment: Anti-tubercular activity against Mycobacterium tuberculosis infected in BALB/c mouse assessed as reduction in lung colony forming units at 100 mg/kg, po administered via gavage for 5 days each week for 3 weeks measured after 1 day post last dose relative to PA-824; assay type: functional
In short: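 Mouse model of acute TB infection. Oral dosing at 100 mg/kg daily, 5 days per week, for 3 weeks. Read-out is fold reduction in lung CFU, expressed as a ratio to the fold CFU reduction from the reference nitroimidazole run alongside.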

[2] = Stability in CD-1 mouse liver microsomes assessed as compound remaining measured after 1 hr; assay type: ADME, microsome; conditions: read-out: Stability
[3] = Stability in pooled human liver microsomes assessed as compound remaining measured after 1 hr; assay type: ADME, microsome; conditions: read-out: Stability
[4] = system: Mycobacterium tuberculosis; experiment: Anti-tubercular activity against Mycobacterium tuberculosis H37Rv ATCC 27294 after 7 days under aerobic condition by microplate alamar blue assay; assay type: functional
In short: (§1)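 M. tuberculosis H37Rv MIC measured in two assays: aerobic growth by MABA and hypoxic exposure by LORA. Each value is the mean of ≥2 independent determinations.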

[5] = system: Mycobacterium tuberculosis; experiment: Anti-tubercular activity against Mycobacterium tuberculosis H37Rv ATCC 27294 after 10 days under hypoxic condition by low-oxygen recovery assay; assay type: functional; in short: as §1
[6] = system: Trypanosoma brucei brucei; experiment: Anti-parasitic activity against Trypanosoma brucei brucei Squib-427 after 72 hrs by resazurin dye based fluorescence assay; assay type: functional
In short: (§2)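 IC50 for growth inhibition of L. infantum, T. cruzi and T. brucei parasites, or for cytotoxicity toward human lung fibroblasts (MRC-5). Values are means of two or more independent experiments.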

[7] = Cytotoxicity against human MRC5 SV2 cells after 72 hrs by resazurin dye based fluorescence assay; assay type: cell-based; in short: as §2
Trypanosoma cruzi = experiment: Anti-parasitic activity against Trypanosoma cruzi Tulahuen CL2 infected in human MRC5 cells after 7 days by chlorophenol red […]-D-galactopyranoside dye based assay; assay type: functional, cell-based; in short: as §2
[8] = Solubility in water at pH 7 after 15 mins by HPLC method; assay type: physicochemical; conditions: for solubility at 0.25 h: water, pH 7
In short: (§3)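 Solubility measured at 20 °C by HPLC, in water (pH 7) or 0.1 M HCl (pH 1).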

Vero = experiment: Cytotoxicity against African green monkey Vero cells after 72 hrs by MTS/PMS assay; assay type: cell-based; conditions: Chlorocebus sabaeus
In short: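 VERO mammalian cells exposed for 72 h. Cytotoxicity IC50 comes from a single test.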

Leishmania infantum = experiment: Anti-parasitic activity against Leishmania infantum MHOM/MA(BE)/67 amastigotes infected in mouse primary peritoneal macrophages after 5 days by giemsa staining based microscopic method; assay type: functional; in short: as §2
[9] = Solubility in HCl at pH 1 after 15 mins by HPLC method; assay type: physicochemical; in short: as §3
[10] = Mycobacterium tuberculosis, H37Rv ATCC 27294, 168 h, read-out: MIC
[11] = Mycobacterium tuberculosis, H37Rv ATCC 27294, 240 h, read-out: MIC
[12] = Trypanosoma brucei, Squib-427, 72 h
[13] = Trypanosoma cruzi, Tulahuen CL2, MRC5, 168 h
[14] = Leishmania infantum, MHOM/MA(BE)/67, 120 h

Compound	MIC [4, 10]	MIC [5, 11]	IC50 [6, 12]	IC50 ([7]; Homo sapiens, MRC-5 SV2, 72 h)	IC50 (Trypanosoma cruzi; [13])	IC50 (Vero)	IC50 (Leishmania infantum; [14])	further results
C[C@]1(COc2ccc(N3CCC(Oc4ccc(OC(F)(F)F)cc4)CC3)cc2)Cn2cc([N+](=O)[O-])nc2O1	–	–	–	–	–	–	–	fold change (FC) [1]: 68; remaining at 1 h [2]: 87%; remaining at 1 h [3]: 71%
O=[N+]([O-])c1cn2c(n1)OC[C@@H](COc1ccc(OC(F)(F)F)cc1)C2	–	–	–	–	–	–	–	remaining at 1 h [2]: 94%; remaining at 1 h [3]: 82%
CC1(COc2ccc(Oc3ccccc3)cc2)Cn2cc([N+](=O)[O-])nc2O1 (configuration not stated)	0.79 µM (≈ 0.29 µg/mL)	24 µM (≈ 8.82 µg/mL)	28 µM	> 64 µM	1.9 µM	–	–	–
CC1(COc2ccc(-c3ccc(OC(F)(F)F)cc3)cc2)Cn2cc([N+](=O)[O-])nc2O1 (configuration not stated)	–	–	–	–	–	–	–	fold change (FC) [1]: 115; solubility ([8]; buffer, pH 7, 0.25 h): 0.41 µg/mL (≈ 0.942 µM)
CC1(COCc2ccc(OC(F)(F)F)cc2)Cn2cc([N+](=O)[O-])nc2O1 (configuration not stated)	–	–	–	–	–	–	–	fold change (FC) [1]: 0.025; solubility at 0.25 h [8]: 11 µg/mL (≈ 29.5 µM)
O=[N+]([O-])c1cn2c(n1)SC(COc1ccc(Oc3ccccc3)cc1)C2 (configuration not stated)	> 128 µM	29 µM (≈ 10.7 µg/mL)	11 µM	56 µM	1.6 µM	> 128 µM	56 µM	–
CC1(COc2ccc(-c3ccc(F)cc3)cc2)Cn2cc([N+](=O)[O-])nc2S1 (configuration not stated)	0.21 µM (≈ 0.0809 µg/mL)	> 64 µM	> 64 µM	> 64 µM	0.21 µM	> 128 µM	> 64 µM	–
CC1(COc2ccc(OC(F)(F)F)cc2)Cn2cc([N+](=O)[O-])nc2S1 (configuration not stated)	0.49 µM (≈ 0.184 µg/mL)	10 µM (≈ 3.75 µg/mL)	> 64 µM	> 64 µM	0.38 µM	> 128 µM	> 64 µM	–
CC1(CO)Cn2cc([N+](=O)[O-])nc2S1 (configuration not stated)	10 µM (≈ 2.15 µg/mL)	> 128 µM	–	–	–	–	–	–
C[C@]1(COCc2ccc(OC(F)(F)F)cc2)Cn2cc([N+](=O)[O-])nc2S1	0.2 µM (≈ 0.0779 µg/mL)	5.8 µM (≈ 2.26 µg/mL)	> 64 µM	43 µM	0.57 µM	24 µM	> 64 µM	remaining at 1 h [2]: 0%; remaining at 1 h [3]: 29%
CC1(COCc2ccc(-c3ccc(OC(F)(F)F)cc3)cc2)Cn2cc([N+](=O)[O-])nc2S1 (configuration not stated)	1.4 µM (≈ 0.652 µg/mL)	> 64 µM	2.8 µM	> 64 µM	0.14 µM	–	56 µM	–
CC1(COCc2ccc(-c3ccc(C(F)(F)F)cc3)cc2)Cn2cc([N+](=O)[O-])nc2S1 (configuration not stated)	1.1 µM (≈ 0.494 µg/mL)	> 64 µM	1.1 µM	> 64 µM	0.04 µM	–	56 µM	–
CC1(COc2ccc(-c3ccc(OC(F)(F)F)cc3)cc2)Cn2cc([N+](=O)[O-])nc2S1 (configuration not stated)	0.063 µM (≈ 0.0284 µg/mL)	> 128 µM	> 64 µM	> 64 µM	0.085 µM	> 128 µM	45 µM	fold change (FC) [1]: 5.7; remaining at 1 h [2]: 75%; remaining at 1 h [3]: 84%; solubility at 0.25 h [8]: 0.25 µg/mL (≈ 0.554 µM)
C[C@@]1(COCc2ccc(OC(F)(F)F)cc2)Cn2cc([N+](=O)[O-])nc2S1	6.1 µM (≈ 2.38 µg/mL)	51 µM (≈ 19.9 µg/mL)	> 64 µM	> 64 µM	1.6 µM	52 µM	> 64 µM	–
O=[N+]([O-])c1cn2c(n1)SC(COCc1ccc(OC(F)(F)F)cc1)C2 (configuration not stated)	4.4 µM (≈ 1.65 µg/mL)	15 µM (≈ 5.63 µg/mL)	> 64 µM	> 64 µM	0.87 µM	> 128 µM	64 µM	–
CC1(COc2ccc(OC(F)(F)F)cc2)Cn2nc([N+](=O)[O-])nc2S1(=O)=O (configuration not stated)	2.2 µM (≈ 0.898 µg/mL)	27 µM (≈ 11 µg/mL)	2.1 µM	0.42 µM	1.3 µM	46 µM	1.3 µM	–
CC1(COCc2ccc(Oc3ccccc3)cc2)Cn2c([N+](=O)[O-])cnc2S1 (configuration not stated)	> 128 µM	> 128 µM	53 µM	> 64 µM	19 µM	–	55 µM	–
CC1(COCc2ccc(-c3ccc(F)cc3)cc2)Cn2cc([N+](=O)[O-])nc2S1 (configuration not stated)	1.5 µM (≈ 0.599 µg/mL)	> 64 µM	> 64 µM	> 64 µM	0.15 µM	–	> 64 µM	–

Compound	MIC [4, 10]	MIC [5, 11]	IC50 [6, 12]	IC50 ([7]; Homo sapiens, MRC-5 SV2, 72 h)	IC50 (Trypanosoma cruzi; [13])	IC50 (Vero)	IC50 (Leishmania infantum; [14])	further results
CC1(COc2ccc(OC(F)(F)F)cc2)Cn2nc(Br)nc2S1 (configuration not stated)	24 µM (≈ 9.85 µg/mL)	> 128 µM	34 µM	42 µM	6.2 µM	89 µM	> 64 µM	–
CC1(COc2ccc(Oc3ccccc3)cc2)Cn2cc([N+](=O)[O-])nc2S1 (configuration not stated)	0.76 µM (≈ 0.291 µg/mL)	5.3 µM (≈ 2.03 µg/mL)	> 64 µM	> 64 µM	0.14 µM	> 128 µM	> 64 µM	–
CC1(COc2ccc(OC(F)(F)F)cc2)Cn2nc([N+](=O)[O-])nc2[S+]1[O-] (configuration not stated)	9.3 µM (≈ 3.65 µg/mL)	90 µM (≈ 35.3 µg/mL)	3 µM	0.74 µM	1.2 µM	98 µM	0.9 µM	–
O=[N+]([O-])c1cn2c(n1)OC(COc1ccc(Oc3ccccc3)cc1)C2 (configuration not stated)	0.96 µM (≈ 0.339 µg/mL)	> 128 µM	> 64 µM	19 µM	3.1 µM	> 128 µM	3.4 µM	–
CC1(COc2ccc(Oc3ccccc3)cc2)Cn2cc([N+](=O)[O-])nc2S1(=O)=O (configuration not stated)	> 128 µM	> 128 µM	3.8 µM	45 µM	0.46 µM	> 128 µM	55 µM	–
CC1(COCc2ccc(OC(F)(F)F)cc2)Cn2c([N+](=O)[O-])cnc2S1 (configuration not stated)	55 µM (≈ 21.4 µg/mL)	59 µM (≈ 23 µg/mL)	22 µM	47 µM	7.3 µM	45 µM	> 64 µM	–
CC1(COCc2ccc(OC(F)(F)F)cc2)Cn2cc([N+](=O)[O-])nc2S1 (configuration not stated)	0.24 µM (≈ 0.0934 µg/mL)	7.9 µM (≈ 3.08 µg/mL)	56 µM	> 64 µM	0.67 µM	–	57 µM	solubility at 0.25 h [8]: 2.4 µg/mL (≈ 6.16 µM)
O=[N+]([O-])c1cn2c(n1)SC(COc1ccc(OC(F)(F)F)cc1)C2 (configuration not stated)	4.5 µM (≈ 1.63 µg/mL)	8.2 µM (≈ 2.96 µg/mL)	> 64 µM	> 64 µM	0.85 µM	> 128 µM	> 64 µM	–
CC1(COc2ccc(N3CCC(Oc4ccc(OC(F)(F)F)cc4)CC3)cc2)Cn2cc([N+](=O)[O-])nc2S1 (configuration not stated)	0.073 µM (≈ 0.0402 µg/mL)	71 µM (≈ 39.1 µg/mL)	59 µM	> 64 µM	0.055 µM	> 128 µM	53 µM	solubility at 0.25 h [9]: 13 µg/mL (≈ 23.6 µM); solubility at 0.25 h [8]: 0.18 µg/mL (≈ 0.327 µM)
CC1(COc2ccc(-c3ccc(C(F)(F)F)cc3)cc2)Cn2cc([N+](=O)[O-])nc2S1 (configuration not stated)	0.12 µM (≈ 0.0523 µg/mL)	46 µM (≈ 20 µg/mL)	52 µM	> 64 µM	0.035 µM	> 128 µM	> 64 µM	–
CC1(COCc2ccc(OC(F)(F)F)cc2)Cn2cc([N+](=O)[O-])nc2S1(=O)=O (configuration not stated)	> 128 µM	21 µM (≈ 8.85 µg/mL)	> 64 µM	> 64 µM	0.97 µM	–	> 64 µM	–
CC1(COc2ccc(OC(F)(F)F)cc2)Cn2cc([N+](=O)[O-])nc2S1(=O)=O (configuration not stated)	14 µM (≈ 5.7 µg/mL)	15 µM (≈ 6.11 µg/mL)	> 64 µM	> 64 µM	1.8 µM	> 128 µM	> 64 µM	–
CC1(COCc2ccc(OC(F)(F)F)cc2)Cn2cc([N+](=O)[O-])nc2[S+]1[O-] (stereo in doubt; 18)	–	> 128 µM	> 64 µM	> 64 µM	1.6 µM	–	> 64 µM	–
CC1(COCc2ccc(OC(F)(F)F)cc2)Cn2cc([N+](=O)[O-])nc2[S+]1[O-] (stereo in doubt; 19)	> 128 µM	–	–	–	–	–	–	IC50 (Trypanosoma cruzi): 3 µM
CC1(COc2ccc(OC(F)(F)F)cc2)Cn2cc([N+](=O)[O-])nc2[S+]1[O-] (stereo in doubt; 37)	–	–	> 64 µM	> 64 µM	2.3 µM	> 128 µM	> 64 µM	MIC [4]: >128 µM; MIC [5]: >128 µM
CC1(COc2ccc(OC(F)(F)F)cc2)Cn2cc([N+](=O)[O-])nc2[S+]1[O-] (stereo in doubt; 38)	–	–	–	–	–	–	–	MIC [4]: 26 µM (≈ 10.2 µg/mL); MIC [5]: 58 µM (≈ 22.7 µg/mL); IC50 [6]: 41 µM; IC50 (Trypanosoma cruzi): 1.7 µM
CC1(COc2ccc(Oc3ccccc3)cc2)Cn2cc([N+](=O)[O-])nc2[S+]1[O-] (stereo in doubt; 39)	–	–	–	53 µM	–	> 128 µM	55 µM	MIC [5]: >128 µM; IC50 [6]: 0.36 µM; IC50 (Trypanosoma cruzi): 0.19 µM
CC1(COc2ccc(Oc3ccccc3)cc2)Cn2cc([N+](=O)[O-])nc2[S+]1[O-] (stereo in doubt; 40)	> 128 µM	–	–	–	–	–	–	MIC [5]: 25 µM (≈ 9.99 µg/mL); IC50 [6]: 0.98 µM; IC50 ([7]; mrc5 sv2): 51 µM; IC50 (Leishmania infantum): 42 µM; IC50 (Trypanosoma cruzi): 0.75 µM
